In ChEMBL document CHEMBL3621107, “Ring fusion strategy for synthesis and lead optimization of sulfur-substituted anthra[1,2-c][1,2,5]thiadiazole-6,11-dione derivatives as promising scaffold of antitumor agents” (Eur J Med Chem, 2015):

What was measured:
HCT-15 = experiment: Cytotoxicity against human HCT15 cells assessed as cell growth at 10 uM after 48 hrs by SRB assay relative to control; format: functional; conditions: HCT-15, 48 h, read-out: Activity
How it was run: (§1)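 First-stage NCI-60 screen by the NCI Developmental Therapeutics Program. Each compound was tested once at a single concentration of 10 μM against the 60-cell-line panel. Growth percentage was reported for each cell line.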

SK-MEL-28 = experiment: Cytotoxicity against human SK-MEL-28 cells assessed as cell growth at 10 uM after 48 hrs by SRB assay relative to control; format: functional; conditions: SK-MEL-28, 48 h, read-out: Activity
How it was run: (§2)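 First-stage NCI DTP one-dose screen against the 60 human tumour cell line panel. Compounds were tested at a single 10 μM level, and results are given as growth percentage.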

MCF7 = experiment: Cytotoxicity against human MCF7 cells assessed as cell growth at 10 uM after 48 hrs by SRB assay relative to control; format: functional; conditions: MCF7, 48 h, read-out: Activity; how it was run: as §1
KM12 = experiment: Cytotoxicity against human KM12 cells assessed as cell growth at 10 uM after 48 hrs by SRB assay relative to control; format: functional; conditions: KM12, 48 h, read-out: Activity; how it was run: as §1
HL-60(TB) = experiment: Cytotoxicity against human HL-60(TB) cells assessed as cell growth at 10 uM after 48 hrs by SRB assay relative to control; format: functional; conditions: HL-60, 48 h, read-out: Activity
How it was run: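 NCI Developmental Therapeutics Program 60-cell-line screen, first stage: a single dose of 10 μM against the panel, reported as percentage growth.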

UACC-62 = experiment: Cytotoxicity against human UACC62 cells assessed as cell growth at 10 uM after 48 hrs by SRB assay relative to control; format: functional; conditions: UACC-62, 48 h, read-out: Activity
How it was run: (§3)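 NCI-60 one-dose screen run by NCI DTP: each cell line exposed to a single 10 µM dose, and percentage growth recorded against untreated growth.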

OVCAR-8 = experiment: Cytotoxicity against human OVCAR8 cells assessed as cell growth at 10 uM after 48 hrs by SRB assay relative to control; format: functional; conditions: OVCAR-8, 48 h, read-out: Activity; how it was run: as §2
NCI-H23 = experiment: Cytotoxicity against human NCI-H23 cells assessed as cell growth at 10 uM after 48 hrs by SRB assay relative to control; format: functional; conditions: NCI-H23, 48 h, read-out: Activity; how it was run: as §2
HOP-62 = experiment: Cytotoxicity against human HOP62 cells assessed as cell growth at 10 uM after 48 hrs by SRB assay relative to control; format: functional; conditions: HOP-62, 48 h, read-out: Activity; how it was run: as §1
SN12C = experiment: Cytotoxicity against human SN12C cells assessed as cell growth at 10 uM after 48 hrs by SRB assay relative to control; format: functional; conditions: read-out: Activity; how it was run: as §2
SK-OV-3 = experiment: Cytotoxicity against human SKOV3 cells assessed as cell growth at 10 uM after 48 hrs by SRB assay relative to control; format: functional; conditions: SK-OV-3, 48 h, read-out: Activity; how it was run: as §2
COLO 205 = experiment: Cytotoxicity against human COLO205 cells assessed as cell growth at 10 uM after 48 hrs by SRB assay relative to control; format: functional; conditions: COLO 205, 48 h, read-out: Activity; how it was run: as §1
Malme-3M = experiment: Cytotoxicity against human MALME-3M cells assessed as cell growth at 10 uM after 48 hrs by SRB assay relative to control; format: functional; conditions: read-out: Activity; how it was run: as §1
SK-MEL-2 = experiment: Cytotoxicity against human SK-MEL-2 cells assessed as cell growth at 10 uM after 48 hrs by SRB assay relative to control; format: functional; conditions: SK-MEL-2, 48 h, read-out: Activity; how it was run: as §2
SF-539 = experiment: Cytotoxicity against human SF539 cells assessed as cell growth at 10 uM after 48 hrs by SRB assay relative to control; format: functional; conditions: SF-539, 48 h, read-out: Activity; how it was run: as §2
MDA-MB-231 = experiment: Cytotoxicity against human MDA-MB-231 cells assessed as cell growth at 10 uM after 48 hrs by SRB assay relative to control; format: functional; conditions: MDA-MB-231, 48 h, read-out: Activity; how it was run: as §2
NCI-H226 = experiment: Cytotoxicity against human NCI-H226 cells assessed as cell growth at 10 uM after 48 hrs by SRB assay relative to control; format: functional; conditions: NCI-H226, 48 h, read-out: Activity; how it was run: as §2
TK-10 = experiment: Cytotoxicity against human TK10 cells assessed as cell growth at 10 uM after 48 hrs by SRB assay relative to control; format: functional; conditions: TK-10, 48 h, read-out: Activity; how it was run: as §3
SNB-19 = experiment: Cytotoxicity against human SNB19 cells assessed as cell growth at 10 uM after 48 hrs by SRB assay relative to control; format: functional; conditions: SNB-19, 48 h, read-out: Activity; how it was run: as §3
HCT-116 = experiment: Cytotoxicity against human HCT116 cells assessed as cell growth at 10 uM after 48 hrs by SRB assay relative to control; format: functional; conditions: HCT-116, 48 h, read-out: Activity; how it was run: as §1
A549 = experiment: Cytotoxicity against human A549 cells assessed as cell growth at 10 uM after 48 hrs by SRB assay relative to control; format: functional; conditions: A549, 48 h, read-out: Activity; how it was run: as §1
786-0 = experiment: Cytotoxicity against human 786-0 cells assessed as cell growth at 10 uM after 48 hrs by SRB assay relative to control; format: functional; conditions: 786-0, 48 h, read-out: Activity; how it was run: as §1
NCI-H460 = experiment: Cytotoxicity against human NCI-H460 cells assessed as cell growth at 10 uM after 48 hrs by SRB assay relative to control; format: functional; conditions: NCI-H460, 48 h, read-out: Activity; how it was run: as §2
SR = experiment: Cytotoxicity against human SR cells assessed as cell growth at 10 uM after 48 hrs by SRB assay relative to control; format: functional; conditions: read-out: Activity; how it was run: as §3
UO-31 = experiment: Cytotoxicity against human UO31 cells assessed as cell growth at 10 uM after 48 hrs by SRB assay relative to control; format: functional; conditions: UO-31, 48 h, read-out: Activity; how it was run: as §3
PC-3 = experiment: Cytotoxicity against human PC3 cells after 48 hrs by SRB assay; format: functional, cell-based; conditions: PC-3, 48 h
How it was run: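 Second-stage NCI-60 panel run by the NCI Developmental Therapeutics Program, covering nine tumour subpanels. Five concentrations were tested: 0.01, 0.1, 1, 10 and 100 μM. Percentage growth at each level was plotted against log10 drug concentration. GI50, TGI and LC50 were read from these dose-response curves. Subpanel MID values were divided into the full-panel MID to give selectivity ratios.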

UACC-257 = experiment: Cytotoxicity against human UACC257 cells assessed as cell growth at 10 uM after 48 hrs by SRB assay relative to control; format: functional; conditions: UACC-257, 48 h, read-out: Activity; how it was run: as §3
SF-295 = experiment: Cytotoxicity against human SF295 cells assessed as cell growth at 10 uM after 48 hrs by SRB assay relative to control; format: functional; conditions: SF-295, 48 h, read-out: Activity; how it was run: as §2
NCI/ADR-RES = experiment: Cytotoxicity against human NCI/ADR-RES cells assessed as cell growth at 10 uM after 48 hrs by SRB assay relative to control; format: functional; conditions: read-out: Activity; how it was run: as §2
OVCAR-5 = experiment: Cytotoxicity against human OVCAR5 cells assessed as cell growth at 10 uM after 48 hrs by SRB assay relative to control; format: functional; conditions: OVCAR-5, 48 h, read-out: Activity; how it was run: as §2

Row | Compound | growth at 10 µM (HCT-15) [%] | growth at 10 µM (SK-MEL-28) [%] | growth at 10 µM (MCF7) [%] | growth at 10 µM (KM12) [%] | growth at 10 µM (HL-60(TB)) [%] | growth at 10 µM (UACC-62) [%] | growth at 10 µM (OVCAR-8) [%] | growth at 10 µM (NCI-H23) [%] | growth at 10 µM (HOP-62) [%] | growth at 10 µM (SN12C) [%] | growth at 10 µM (SK-OV-3) [%] | growth at 10 µM (COLO 205) [%] | growth at 10 µM (Malme-3M) [%] | growth at 10 µM (SK-MEL-2) [%] | growth at 10 µM (SF-539) [%] | growth at 10 µM (MDA-MB-231) [%] | growth at 10 µM (NCI-H226) [%] | growth at 10 µM (TK-10) [%] | growth at 10 µM (SNB-19) [%] | growth at 10 µM (HCT-116) [%] | other results
1 | O=C1c2ccccc2C(=O)c2c1cc(Cl)c1nsnc21 | 96.8 | 132 | 65.4 | 95.9 | 1.87 | 72.9 | -4.57 | 75 | 75.8 | 71.9 | 109 | 99.1 | 97.1 | 0.21 | 109 | -23.4 | 100 | 134 | 106 | 48.1 | growth at 10 µM (A549): 103%; growth at 10 µM (786-0): 102%; growth at 10 µM (NCI-H460): 100%; growth at 10 µM (SR): -23.9%; growth at 10 µM (UO-31): 80.2%; IC50 (PC-3): 13.5 µM; growth at 10 µM (UACC-257): 76.1%; growth at 10 µM (SF-295): 109%
2 | O=C1c2ccccc2C(=O)c2c1cc(SCc1ccccc1)c1nsnc21 | 54.7 | 95 | 56.4 | 103 | 70.3 | 43.1 | 6.01 | 55.3 | 83.7 | 66.1 | 80.3 | 103 | 80.8 | -3.95 | 68.3 | -13.4 | 101 | 130 | 94.3 | 53.1 | growth at 10 µM (NCI/ADR-RES): 62.3%; growth at 10 µM (A549): 102%; growth at 10 µM (786-0): 92.6%; growth at 10 µM (NCI-H460): 92%; growth at 10 µM (SR): 1.25%; growth at 10 µM (UO-31): 73.8%; IC50 (PC-3): > 15 µM; growth at 10 µM (UACC-257): 58.9%; growth at 10 µM (SF-295): 91.6%
3 | O=C1c2ccccc2C(=O)c2c1cc(Sc1ccccc1)c1nsnc21 | 93.9 | 127 | 94.9 | 99.5 | 83.9 | 86.3 | 82.3 | 79.2 | 110 | 96.6 | 106 | 118 | 106 | 112 | 107 | 66.7 | 102 | 143 | 109 | 90.1 | growth at 10 µM (A549): 106%; growth at 10 µM (786-0): 110%; growth at 10 µM (NCI-H460): 101%; growth at 10 µM (SR): 86.4%; growth at 10 µM (UO-31): 80.1%; IC50 (PC-3): > 15 µM; growth at 10 µM (UACC-257): 92.8%; growth at 10 µM (SF-295): 106%
4 | COc1ccc(Sc2cc3c(c4nsnc24)C(=O)c2ccccc2C3=O)cc1 | 109 | 116 | 93.8 | 101 | 103 | 109 | 99.5 | 89.1 | 95.2 | 107 | 106 | 112 | 89.5 | 99.2 | 93.5 | 87.6 | 79.5 | 136 | 114 | 94.6 | growth at 10 µM (NCI/ADR-RES): 97.6%; growth at 10 µM (OVCAR-5): 103%; growth at 10 µM (A549): 103%; growth at 10 µM (786-0): 94.9%; growth at 10 µM (NCI-H460): 107%; growth at 10 µM (SR): 102%; growth at 10 µM (UO-31): 68.3%; IC50 (PC-3): > 15 µM; growth at 10 µM (UACC-257): 118%
